# What was measured:
# [1] = Solubility of the compound; format: physicochemical
# Method in brief: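 Solubility determined on the bis-HCl salt, reported in mg/mL.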
# Histone deacetylase 1 = Histone deacetylase 1 (Homo sapiens, UniProt Q13547); format: cell-based, HEK293F
# [2] = molecular target: Voltage-gated inwardly rectifying potassium channel KCNH2 (Homo sapiens, UniProt Q12809); assay: Binding affinity to human ERG
# HCT-116 = assay: cells; format: functional, Homo sapiens; details: Homo sapiens, HCT-116, 72 h
# Chain of Histone deacetylase 1 (Q13547 whole entry): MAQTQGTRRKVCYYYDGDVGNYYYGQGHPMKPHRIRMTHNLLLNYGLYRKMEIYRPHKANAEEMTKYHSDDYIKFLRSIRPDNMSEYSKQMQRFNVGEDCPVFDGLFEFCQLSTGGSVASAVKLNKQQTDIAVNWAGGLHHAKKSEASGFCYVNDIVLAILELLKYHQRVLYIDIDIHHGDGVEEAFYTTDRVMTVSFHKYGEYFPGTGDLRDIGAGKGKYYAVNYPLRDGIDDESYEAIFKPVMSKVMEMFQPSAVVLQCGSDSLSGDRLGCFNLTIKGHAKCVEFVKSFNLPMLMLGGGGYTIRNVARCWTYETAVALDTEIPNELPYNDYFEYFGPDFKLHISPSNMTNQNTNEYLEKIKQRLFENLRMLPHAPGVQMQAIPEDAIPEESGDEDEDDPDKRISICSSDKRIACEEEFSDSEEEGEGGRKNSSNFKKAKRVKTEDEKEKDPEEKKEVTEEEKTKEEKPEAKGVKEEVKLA
# Chain of Voltage-gated inwardly rectifying potassium channel KCNH2 (Q12809 whole entry): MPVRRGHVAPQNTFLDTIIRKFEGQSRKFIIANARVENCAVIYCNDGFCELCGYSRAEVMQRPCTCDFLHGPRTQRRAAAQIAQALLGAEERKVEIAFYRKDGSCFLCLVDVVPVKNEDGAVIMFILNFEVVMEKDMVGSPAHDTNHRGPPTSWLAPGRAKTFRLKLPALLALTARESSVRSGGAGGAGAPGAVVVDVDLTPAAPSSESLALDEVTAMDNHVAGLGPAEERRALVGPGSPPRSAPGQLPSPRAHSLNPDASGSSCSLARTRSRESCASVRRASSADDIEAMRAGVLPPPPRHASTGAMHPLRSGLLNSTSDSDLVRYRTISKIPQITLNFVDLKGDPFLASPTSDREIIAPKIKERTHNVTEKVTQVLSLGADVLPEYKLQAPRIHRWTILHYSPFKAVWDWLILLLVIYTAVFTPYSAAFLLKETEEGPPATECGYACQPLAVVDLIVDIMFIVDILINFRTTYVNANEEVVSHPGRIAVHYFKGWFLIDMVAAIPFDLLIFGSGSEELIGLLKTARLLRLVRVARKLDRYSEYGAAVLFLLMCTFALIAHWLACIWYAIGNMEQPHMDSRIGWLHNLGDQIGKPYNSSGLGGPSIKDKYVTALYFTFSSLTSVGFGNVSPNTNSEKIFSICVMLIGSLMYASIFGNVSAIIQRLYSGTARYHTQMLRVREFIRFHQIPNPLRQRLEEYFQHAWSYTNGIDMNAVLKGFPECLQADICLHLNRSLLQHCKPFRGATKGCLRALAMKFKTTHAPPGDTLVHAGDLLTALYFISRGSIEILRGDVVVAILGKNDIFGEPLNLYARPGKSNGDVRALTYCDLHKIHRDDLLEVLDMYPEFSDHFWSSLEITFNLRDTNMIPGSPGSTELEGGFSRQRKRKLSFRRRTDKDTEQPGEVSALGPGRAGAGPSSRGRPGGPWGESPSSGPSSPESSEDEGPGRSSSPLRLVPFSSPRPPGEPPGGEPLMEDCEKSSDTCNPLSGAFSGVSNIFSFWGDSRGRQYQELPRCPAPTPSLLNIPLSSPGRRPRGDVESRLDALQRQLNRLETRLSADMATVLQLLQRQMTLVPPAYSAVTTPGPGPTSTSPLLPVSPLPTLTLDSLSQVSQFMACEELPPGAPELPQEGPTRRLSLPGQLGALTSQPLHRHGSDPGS
Compound,solubility [1],IC50 (Histone deacetylase 1),Ki [2],GI50 (HCT-116)
Cl.Nc1ccc(-c2cccs2)cc1NC(=O)c1ccc(N2CCC3(CC2)CNC(=O)O3)nc1,1300 µg/mL,–,–,–
Nc1ccccc1NC(=O)c1ccc(N2CCC3(CC2)CNC(=O)O3)nc1,–,580 nM,> 10 µM,5080 nM
Cn1cc(-c2ccc(N)c(NC(=O)c3ccc(N4CCC5(CC4)CNC(=O)O5)nc3)c2)cn1,–,18 nM,> 10 µM,2120 nM
Cc1csc(-c2ccc(N)c(NC(=O)c3ccc(N4CCC5(CC4)CNC(=O)O5)nc3)c2)c1,–,14 nM,2 µM,890 nM
Cn1cnc(-c2ccc(N)c(NC(=O)c3ccc(N4CCC5(CC4)CNC(=O)O5)nc3)c2)c1,–,51 nM,> 10 µM,4650 nM
Nc1ccc(-c2ccc(F)cc2)cc1NC(=O)c1ccc(N2CCC3(CC2)CNC(=O)O3)nc1,–,20 nM,0.62 µM,710 nM
Nc1ccc(-c2ccsc2)cc1NC(=O)c1ccc(N2CCC3(CC2)CNC(=O)O3)nc1,–,11 nM,> 30 µM,270 nM
Nc1ccc(-c2ccccc2)cc1NC(=O)c1ccc(N2CCC3(CC2)CNC(=O)O3)nc1,–,17 nM,3.4 µM,490 nM

# From ChEMBL document CHEMBL3286368, “Delayed and Prolonged Histone Hyperacetylation with a Selective HDAC1/HDAC2 Inhibitor” (ACS Med Chem Lett, 2014)
